Screening data: PubChem, several laboratories
In the library only some 2.3% were active in any assay of this set; here they are far more common.
GPR7 antag = GPR7 receptor antagonists, primary screen, cell-based, fluorescence, single concentration. AID 1861, 2009. inhibition, % at 4.4 µM. GPR7-expressing cells, fluorescence antagonist assay. hit rate 1.1% among 290,000; in the data active = inhibition above about 16%, passing the limit was not always enough;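 note: cells stimulated with the agonist NPW; 0% = agonist with vehicle and 100% = vehicle without agonist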
HCV core dimer = inhibitors of HCV core protein dimerization, primary screen, biochemical, TR-FRET, high-throughput; inhibition, % at 5 µM; TR-FRET GST/Flag-core106 dimerization, 1536-well; AID 1899, 2009; hit rate 0.33% among 300,000;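 active = inhibition above the mean of all tested compounds plus 3 SD, set per screening campaign, cut at about 45% in these data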
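test system = GST/Flag-tagged HCV core106 proteins | probe or stimulus = Eu donor and XL665 acceptor anti-tag antibodies | times = compound-protein-antibody incubation 4 h at 22.5 °C | signal = TR-FRET, excitation 340 nm, emission 617 and 671 nm | measure = percent inhibition of core106 dimerization signal | controls = wells lacking GST-core106 and wells with excess unlabelled core106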
EBNA-1 inh = EBNA-1 DNA-binding inhibitors, primary screen, biochemical, fluorescence polarization. inhibition, % at 14.8 µM. hit rate 0.34% among 300,000. AID 1950, 2009; in the data active = inhibition above about 28%
EBV gp42 inh = Epstein-Barr virus gp42 inhibitors, primary screen, biochemical, uHTS, fluorescence polarization | Fluorescence polarization binding assay, mP read-out | hit rate 0.42% among 220,000 | inhibition, % (tested at 21.74 µM) | AID 1085, 2008 | Glycoprotein 42 (Epstein-Barr virus (strain AG876)), Q1HVG2; in the data active = inhibition above about 50%
Target sequence (Q1HVG2 whole entry, looked up): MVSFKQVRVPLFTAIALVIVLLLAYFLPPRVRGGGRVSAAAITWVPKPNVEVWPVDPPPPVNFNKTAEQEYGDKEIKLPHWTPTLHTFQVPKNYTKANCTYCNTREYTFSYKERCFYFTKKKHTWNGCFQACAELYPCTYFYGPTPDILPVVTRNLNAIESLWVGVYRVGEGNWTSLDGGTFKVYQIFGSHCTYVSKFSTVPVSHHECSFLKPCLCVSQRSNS
ZTA DNA inh = ZTA (EBV) inhibition in EBNA-1 counter-screen | P03206 | hit rate 0.15% among 320,000 | ZTA-DNA binding, fluorescence polarization | inhibition, % at 11 µM; in the data active = inhibition above about 33%
Target sequence (P03206 whole entry, looked up): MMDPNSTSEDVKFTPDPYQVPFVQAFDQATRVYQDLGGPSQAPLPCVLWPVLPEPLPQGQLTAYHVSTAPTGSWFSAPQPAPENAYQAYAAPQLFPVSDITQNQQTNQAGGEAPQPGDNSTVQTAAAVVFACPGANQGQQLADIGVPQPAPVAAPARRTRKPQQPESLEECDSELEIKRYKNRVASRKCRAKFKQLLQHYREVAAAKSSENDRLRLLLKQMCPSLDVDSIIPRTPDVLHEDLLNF
NS3 helicase inh = inhibitors of HCV NS3 helicase, primary screen, biochemical, Cy5 molecular beacon fluorescence. Hepatitis C virus NS3 helicase. NS3 helicase DNA unwinding. inhibition, % at 10.9 µM. hit rate 0.56% among 290,000;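 active = inhibition above the mean of all tested compounds plus 3 SD, set per campaign, cut at about 35% in these data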;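 note: 0% = DMSO wells and 100% = thioflavine S control wells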
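Assay system – hepatitis C virus NS3 helicase domain fragment enzyme · Buffer or medium – MOPS pH 6.5, MgCl2, DTT, Tween20, BSA · Reagent – Cy5/quencher beacon DNA duplex and ATP to start · Compound – single 10.9 µM dose · Timing – 1 h at 25 °C · Technique – Cy5 beacon fluorescence read at start and 1 h · Measure – % inhibition of unwinding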
NS3 helicase cf = HCV NS3 helicase inhibitors, retest, confirmation, biochemical, Cy5 molecular beacon fluorescence, triplicate. shares compounds with NS3 helicase inh. NS3 helicase DNA unwinding. inhibition, % at 10.9 µM. hit rate 31% among 1,600. AID 1943, 2009;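 active = inhibition above the mean of all tested compounds plus 3 SD, cutoff set per campaign, cut at about 36% in these data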
DNA FID counter = compounds displacing fluorescent DNA intercalator, artefact control for HCV NS3 helicase inhibitor project, biochemical, FID fluorescence, triplicate | shares compounds with NS3 helicase inh | DNA fluorescent intercalator displacement | inhibition, % at 7.9 µM | hit rate 4% among 1,600 | AID 1945, 2009; in the data active = inhibition above about 37%;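 note: 0% = vehicle and 100% = reference compound; higher means more displacement of ethidium bromide from the DNA hairpin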
DNA FID DR = compounds displacing fluorescent intercalator from DNA, dose response, counter-screen for HCV NS3 helicase inhibitor project, biochemical, fluorescence; shares compounds with NS3 helicase inh; AID 2172, 2009; fluorescent intercalator displacement from DNA; IC50, µM; 120 tested, under 10 active; call rule not given here
* hit, by the source's call; nt = no result shown.

SMILES	GPR7 antag	HCV core dimer	EBNA-1 inh	EBV gp42 inh	ZTA DNA inh	NS3 helicase inh	NS3 helicase cf	DNA FID counter	others
O=C(CNc1ccc2ccccc2c1)N/N=C/c1ccc([N+](=O)[O-])o1	-4	-8	-22	9	-17	55*	0	11
CN(Cc1ccccc1)C(=O)c1ccc(NC(=O)Cc2cccc(NC(=O)C3CCCN(C(=O)C4CCC4)C3)c2)cc1 (centres undefined)	nt	nt	nt	nt	2	nt	nt	nt
N#Cc1cc([N+](=O)[O-])ccc1N1CCCC1	-15	-7	6	0	-5	13	nt	nt
O=C(O)CCNc1cc(N2CCN(C(=O)c3ccco3)CC2)c2noc3c2c1C(=O)c1ccccc1-3	-10	-150	127*	nt	163*	57*	76*	2
COc1cccc(Cn2nnc(C(=O)NCc3ccc4c(c3)OCO4)c2N)c1	-18	3	10	-4	0	-1	nt	nt
CC(=O)C(C(C)=O)c1c(Cl)c(O)c(O)c2c(C(=O)c3ccccc3)coc12	-10	2	-17	6	-3	38*	-10	3
CCCCOc1ccc(N2C(=O)CC(N(O)c3ccccc3)C2=O)cc1 (centres undefined)	-9	9	5	5	-5	37*	-2	13
O=C(O)/C=C/c1ccc2c(-c3ccccc3)onc2c1	-4	-23	1	-6	18	54*	-21	7
O=C1/C(=C/c2cccs2)SC(=S)N1NS(=O)(=O)c1ccccc1	-5	4	4	-8	3	8	nt	nt
O=C(N/N=C/c1cc(Cl)cc([N+](=O)[O-])c1O)c1ccc2c(c1)OCO2	-7	-32	-15	nt	-12	52*	-8	7
Cc1ccc(-c2csc(/C(C#N)=C(\O)CN3CCN(C(=O)c4ccco4)CC3)n2)cc1	10	6	2	-10	5	37*	42*	-14
C/C(=N\NC(=S)NCCc1ccccc1)c1ccc(O)cc1O	2	-17	15	nt	0	50*	12	12
O=C(Nc1cccnc1)c1cccc(F)c1	-6	0	8	-15	3	-2	nt	nt
CCOc1cc(C(=S)N2CCN(C)CC2)ccc1OCC(=O)N1CCCC1	-14	1	5	nt	10	3	nt	nt
N#Cc1cc(Nc2c(N)nc[nH]c2=O)c([N+](=O)[O-])cc1C#N	-11	2	5	nt	-1	4	nt	nt
Cc1c(C(=O)O)cccc1-c1ccc(/C=N/Nc2ccc(Br)cc2)o1	1	-6	-8	-13	-1	44*	38*	2
CCC(C)c1ccc(S(=O)(=O)N2CCN(C(C)C(=O)NC3CCCC3)CC2)cc1 (centres undefined)	nt	nt	nt	nt	-4	nt	nt	nt
CCN(CC)S(=O)(=O)c1cc(OC)ccc1N=Nc1ccc(O)c2ncccc12	-9	nt	nt	nt	nt	50*	68*	-3
C(=C\c1ccco1)/C1=NN(c2ccccc2)C(c2ccco2)C1 (centres undefined)	-11	37	2	-38	7	46*	58*	8
CN(C)c1nnnn1Cc1ccc(Cl)cc1Cl	-9	-7	8	-18	-17	-10	nt	nt
COc1ccc(OC)c(NC(=O)CSc2ccc(-c3ccco3)nn2)c1	9	43	7	nt	-11	45*	-20	-13
O=C(CCc1nc2sc3c(c2c(=O)[nH]1)CCCC3)N1CCN(c2ccccc2)CC1	nt	20	5	nt	7	nt	nt	nt
O=C(Cc1cc(=O)[nH][nH]1)N/N=C/C=C/c1ccccc1	3	21	17	1	-4	40*	12	-22
O=[N+]([O-])c1ccc(Cl)cc1CNc1ccc(F)c(F)c1	-13	-6	0	2	-6	6	nt	nt
